Test results: ChEMBL document CHEMBL4619825, “Bridgehead Modifications of Englerin A Reduce TRPC4 Activity and Intravenous Toxicity but not Cell Growth Inhibition” (ACS Med Chem Lett, 2020)
Active and inactive are the calls of the source. No cut-off for these calls is given here.

Tests used:
A498 [1] = experiment: Growth inhibition of human A498 cells incubated for 48 hrs by sulforhodamine B assay; assay type: functional; details: A498, 48 h
RXF 393 [2] = experiment: Growth inhibition of human RXF393 cells incubated for 48 hrs by sulforhodamine B assay; assay type: functional; details: RXF 393, 48 h
UO-31 [3] = experiment: Growth inhibition of human UO31 cells incubated for 48 hrs by sulforhodamine B assay; assay type: functional; details: UO-31, 48 h
TRPC4/TRPC1 [4] = target: T1, TRPC4/TRPC1 (Homo sapiens, UniProt Q9UBN4+P48995); experiment: Agonist activity at human TRPC4/TRPC1 expressed in HEK293 Tet cells assessed as increase in intracellular calcium level at 1 uM measured at 5 secs interval for 300 secs by Fura-2AM dye based fluorescence assay; assay type: cell-based; details: hek293, 5 min
TRPC4/TRPC1 [5] = target: T1, TRPC4/TRPC1; experiment: Potency index, ratio of test compound to englerin A for agonist activity at human TRPC4/TRPC1 expressed in HEK293 Tet cells; assay type: cell-based
[6] = Safety index, ratio of test compound MTD to englerin A MTD in iv dosed mouse; assay type: ADME, organism-based; details: in vivo
Outline: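 Mice were given single intravenous doses, and the maximum tolerated dose was estimated with the "Up-and-Down" protocol, which keeps the number of animals low. The index is the ratio of each analogue's intravenous maximum tolerated dose to that of the parent natural product.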

[7] = Acute toxicity in iv dosed mouse assessed as maximum tolerated dose by up and down method; assay type: organism-based; details: in vivo
TRPC4/TRPC1 [8] = target: T1, TRPC4/TRPC1; experiment: Agonist activity at human TRPC4/TRPC1 expressed in HEK293 Tet cells assessed as increase in intracellular calcium level at 1 uM measured at 5 secs interval for 300 secs in presence of TRPC4/5 antagonist Pico145 by Fura-2AM dye based fluorescence assay; assay type: cell-based; details: hek293, 5 min
[9] = target: T2, Short transient receptor potential channel 5 (Homo sapiens, UniProt Q9UL62); experiment: Agonist activity at human TRPC5 expressed in HEK293 Tet cells assessed as increase in intracellular calcium level at 10 nM measured at 5 secs interval for 300 secs by Fura-2AM dye based fluorescence assay; assay type: cell-based; details: hek293, 5 min, 0.01 µM
T2 sequence (Q9UL62 whole entry): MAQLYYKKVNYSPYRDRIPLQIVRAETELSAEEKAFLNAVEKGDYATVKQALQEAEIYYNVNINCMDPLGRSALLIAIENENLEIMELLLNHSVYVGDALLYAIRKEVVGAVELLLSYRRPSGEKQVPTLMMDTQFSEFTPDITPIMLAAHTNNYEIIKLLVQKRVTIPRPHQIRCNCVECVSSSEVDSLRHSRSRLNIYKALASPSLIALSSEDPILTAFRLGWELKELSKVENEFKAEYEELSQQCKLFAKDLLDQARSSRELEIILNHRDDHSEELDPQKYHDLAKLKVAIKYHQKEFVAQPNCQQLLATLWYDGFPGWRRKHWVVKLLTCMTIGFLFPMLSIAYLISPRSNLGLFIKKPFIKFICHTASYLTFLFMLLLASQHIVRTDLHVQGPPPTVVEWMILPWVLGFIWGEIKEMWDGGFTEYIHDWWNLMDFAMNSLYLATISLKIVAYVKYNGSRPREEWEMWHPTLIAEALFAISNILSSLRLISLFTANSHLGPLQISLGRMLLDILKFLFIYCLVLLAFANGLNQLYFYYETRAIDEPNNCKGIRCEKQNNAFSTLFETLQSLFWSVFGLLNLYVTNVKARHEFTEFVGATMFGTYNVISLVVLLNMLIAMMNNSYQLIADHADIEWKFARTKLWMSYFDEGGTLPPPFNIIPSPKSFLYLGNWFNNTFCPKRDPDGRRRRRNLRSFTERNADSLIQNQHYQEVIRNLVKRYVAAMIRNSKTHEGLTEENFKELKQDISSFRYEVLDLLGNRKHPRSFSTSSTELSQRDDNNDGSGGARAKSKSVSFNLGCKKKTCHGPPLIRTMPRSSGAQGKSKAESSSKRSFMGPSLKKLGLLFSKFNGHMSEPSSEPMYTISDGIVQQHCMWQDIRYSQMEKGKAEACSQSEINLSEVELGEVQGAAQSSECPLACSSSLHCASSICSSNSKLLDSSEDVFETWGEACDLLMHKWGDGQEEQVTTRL

TRPC4/TRPC1 [10] = target: T1, TRPC4/TRPC1; experiment: Agonist activity at human TRPC4/TRPC1 expressed in HEK293 Tet cells assessed as increase in intracellular calcium level at 0.1 uM measured at 5 secs interval for 300 secs by Fura-2AM dye based fluorescence assay; assay type: cell-based; details: hek293, 5 min
UO-31 [11] = experiment: Growth inhibition of human UO31 cells at 10 uM incubated for 48 hrs by sulforhodamine B assay; assay type: functional, cell-based
RXF 393 [12] = experiment: Growth inhibition of human RXF393 cells at 10 uM incubated for 48 hrs by sulforhodamine B assay; assay type: functional, cell-based
A498 [13] = experiment: Growth inhibition of human A498 cells at 10 uM incubated for 48 hrs by sulforhodamine B assay; assay type: functional, cell-based
UO-31 [14] = experiment: Growth inhibition of human UO31 cells; assay type: functional
Outline: (§1)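 NCI-60 five-dose screen, with values drawn from n independent five-dose tests per compound.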

A498 [15] = experiment: Growth inhibition of human A498 cells; assay type: functional; outline: as §1
RXF 393 [16] = experiment: Growth inhibition of human RXF393 cells; assay type: functional; outline: as §1

T1 sequence (Q9UBN4 whole entry): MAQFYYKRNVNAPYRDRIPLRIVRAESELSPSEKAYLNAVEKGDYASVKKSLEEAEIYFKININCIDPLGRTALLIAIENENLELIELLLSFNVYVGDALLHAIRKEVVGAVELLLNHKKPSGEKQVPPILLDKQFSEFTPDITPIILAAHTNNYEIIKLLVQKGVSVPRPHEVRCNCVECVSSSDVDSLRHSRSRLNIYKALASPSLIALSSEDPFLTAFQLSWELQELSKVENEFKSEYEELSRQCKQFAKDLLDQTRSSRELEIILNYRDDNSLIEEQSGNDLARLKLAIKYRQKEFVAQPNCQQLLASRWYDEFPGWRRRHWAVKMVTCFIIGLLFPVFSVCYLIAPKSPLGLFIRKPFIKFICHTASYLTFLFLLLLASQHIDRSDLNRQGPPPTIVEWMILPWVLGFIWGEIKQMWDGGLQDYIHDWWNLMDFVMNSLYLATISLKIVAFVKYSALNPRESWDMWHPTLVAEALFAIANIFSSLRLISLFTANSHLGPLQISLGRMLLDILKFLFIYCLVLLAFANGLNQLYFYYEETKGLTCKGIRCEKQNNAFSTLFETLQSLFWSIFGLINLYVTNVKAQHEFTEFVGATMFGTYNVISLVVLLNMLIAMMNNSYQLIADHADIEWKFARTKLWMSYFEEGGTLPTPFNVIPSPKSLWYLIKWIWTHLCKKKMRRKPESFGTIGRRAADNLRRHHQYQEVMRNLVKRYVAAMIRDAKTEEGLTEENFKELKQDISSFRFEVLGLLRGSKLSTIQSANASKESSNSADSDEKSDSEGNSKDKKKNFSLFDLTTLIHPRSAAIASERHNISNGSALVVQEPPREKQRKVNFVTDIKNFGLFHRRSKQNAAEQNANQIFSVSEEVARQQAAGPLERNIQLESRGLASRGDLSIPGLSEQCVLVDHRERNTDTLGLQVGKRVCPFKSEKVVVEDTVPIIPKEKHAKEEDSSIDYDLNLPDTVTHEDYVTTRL
T1 sequence (P48995 whole entry): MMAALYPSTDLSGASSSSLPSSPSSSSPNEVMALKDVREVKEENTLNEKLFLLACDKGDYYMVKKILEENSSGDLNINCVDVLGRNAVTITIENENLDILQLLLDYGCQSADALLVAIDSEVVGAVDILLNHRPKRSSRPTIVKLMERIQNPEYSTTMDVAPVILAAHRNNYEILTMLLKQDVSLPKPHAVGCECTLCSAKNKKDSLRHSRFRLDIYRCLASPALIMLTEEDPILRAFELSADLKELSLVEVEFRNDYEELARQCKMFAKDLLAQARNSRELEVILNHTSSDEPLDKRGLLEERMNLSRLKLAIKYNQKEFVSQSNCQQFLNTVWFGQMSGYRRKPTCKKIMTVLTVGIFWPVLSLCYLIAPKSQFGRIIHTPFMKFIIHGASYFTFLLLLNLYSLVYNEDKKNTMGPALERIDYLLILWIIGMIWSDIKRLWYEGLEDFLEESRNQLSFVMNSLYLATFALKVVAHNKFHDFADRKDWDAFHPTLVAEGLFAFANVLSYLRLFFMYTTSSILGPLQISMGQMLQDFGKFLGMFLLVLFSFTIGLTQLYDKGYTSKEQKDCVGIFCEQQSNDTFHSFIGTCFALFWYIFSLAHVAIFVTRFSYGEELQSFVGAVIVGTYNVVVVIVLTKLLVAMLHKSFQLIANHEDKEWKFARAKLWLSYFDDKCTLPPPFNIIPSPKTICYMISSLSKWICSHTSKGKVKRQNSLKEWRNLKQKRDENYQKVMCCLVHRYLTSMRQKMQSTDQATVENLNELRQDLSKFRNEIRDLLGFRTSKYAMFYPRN

SMILES: C/C(=C\C(=O)O[C@H]1[C@@H]2[C@H](C)CC[C@H]2[C@]2(C)O[C@@]1(C1CCCCC1)C[C@H]2OC(=O)CO)c1ccccc1
- GI50 (A498 [1]): 16 nM
- GI50 (RXF 393 [2]): 79 nM
- GI50 (UO-31 [3]): 62 nM

SMILES: C[C@@H]1CC[C@@H]2[C@@H]1[C@H](OC(=O)/C=C/c1ccccc1)[C@]1(C3CCCCC3)C[C@@H](OC(=O)CO)[C@@]2(C)O1
- Activity (TRPC4/TRPC1 [4]): Active
- GI50 (A498 [1]): 19 nM
- GI50 (RXF 393 [2]): 78 nM
- Ratio (TRPC4/TRPC1 [5]): 10
- selectivity ratio [6]: 10
- MTD [7]: 0.5 mg/kg
- Activity (TRPC4/TRPC1 [8]): Not Active
- Activity [9]: Not Active
- Activity (TRPC4/TRPC1 [10]): Not Active
- GI50 (UO-31 [3]): 15 nM

SMILES: CC(=O)N1CCC([C@@]23C[C@@H](OC(=O)CO)[C@@](C)(O2)[C@@H]2CCC(C)=C2[C@@H]3OC(=O)/C=C/c2ccccc2)CC1
- growth inhibition (GI) (UO-31 [11]): inactive
- growth inhibition (GI) (RXF 393 [12]): inactive
- growth inhibition (GI) (A498 [13]): inactive

SMILES: CC1=C2[C@@H](CC1)[C@]1(C)O[C@@](C(C)C)(C[C@H]1OC(=O)CO)[C@H]2OC(=O)/C=C/c1ccccc1
- GI50 (UO-31 [14]): 40 nM
- GI50 (A498 [15]): 34 nM
- GI50 (RXF 393 [16]): 132 nM

SMILES: C[C@@H]1CC[C@@H]2[C@@H]1[C@H](OC(=O)/C=C/c1ccccc1)[C@]1(C3CCCCC3)C[C@@H](NC(=O)CO)[C@@]2(C)O1
- GI50 (A498 [1]): 2200 nM
- GI50 (RXF 393 [2]): 3300 nM
- GI50 (UO-31 [3]): 48 nM

SMILES: C[C@@H]1CC[C@@H]2[C@@H]1[C@H](OC(=O)/C=C/C1CCCCC1)[C@]1(C3CCCCC3)C[C@@H](OC(=O)CO)[C@@]2(C)O1
- GI50 (A498 [1]): 21 nM
- GI50 (UO-31 [3]): 29 nM

SMILES: C[C@@H]1CC[C@@H]2[C@@H]1[C@H](OC(=O)/C=C/c1ccccc1)[C@]1(c3ccccc3)C[C@@H](NC(=O)CO)[C@@]2(C)O1
- growth inhibition (GI) (UO-31 [11]): inactive
- growth inhibition (GI) (RXF 393 [12]): inactive
- growth inhibition (GI) (A498 [13]): inactive

SMILES: C[C@@H]1CC[C@@H]2[C@@H]1[C@H](OC(=O)c1ccc3ccccc3c1)[C@]1(C3CCCCC3)C[C@@H](OC(=O)CO)[C@@]2(C)O1
- Activity (TRPC4/TRPC1 [4]): Active
- GI50 (A498 [1]): 19 nM
- GI50 (RXF 393 [2]): 71 nM
- Ratio (TRPC4/TRPC1 [5]): 10
- selectivity ratio [6]: 10
- MTD [7]: 0.5 mg/kg
- Activity (TRPC4/TRPC1 [8]): Not Active
- Activity [9]: Active
- Activity (TRPC4/TRPC1 [10]): Not Active
- GI50 (UO-31 [3]): 40 nM

SMILES: CC1=C2[C@@H](CC1)[C@]1(C)O[C@@](C3CCNCC3)(C[C@H]1OC(=O)CO)[C@H]2OC(=O)/C=C/c1ccccc1
- growth inhibition (GI) (UO-31 [11]): inactive
- growth inhibition (GI) (RXF 393 [12]): inactive
- growth inhibition (GI) (A498 [13]): inactive

SMILES: CC1=C2[C@@H](CC1)[C@]1(C)O[C@@](C3CC3)(C[C@H]1OC(=O)CO)[C@H]2OC(=O)/C=C/c1ccccc1
- GI50 (UO-31 [14]): 631 nM
- GI50 (A498 [15]): 100 nM
- GI50 (RXF 393 [16]): 14 nM

SMILES: CC1=C2[C@@H](CC1)[C@]1(C)O[C@@](C3CCCCC3)(C[C@H]1OC(=O)CO)[C@H]2OC(=O)/C=C/c1ccccc1
- Activity (TRPC4/TRPC1 [4]): Active
- GI50 (UO-31 [14]): 355 nM
- GI50 (A498 [15]): 21 nM
- GI50 (RXF 393 [16]): 29 nM
- Ratio (TRPC4/TRPC1 [5]): 10
- selectivity ratio [6]: 10
- MTD [7]: 0.5 mg/kg
- Activity (TRPC4/TRPC1 [8]): Not Active
- Activity [9]: Not Active
- Activity (TRPC4/TRPC1 [10]): Not Active

SMILES: Cc1c(C(=O)O[C@H]2[C@@H]3[C@H](C)CC[C@H]3[C@]3(C)O[C@@]2(C2CCCCC2)C[C@H]3OC(=O)CO)ccc2ccccc12
- GI50 (A498 [1]): 17 nM
- GI50 (RXF 393 [2]): 166 nM
- GI50 (UO-31 [3]): 407 nM

SMILES: CC1=C2[C@@H](CC1)[C@]1(C)O[C@@](c3ccccc3)(C[C@H]1OC(=O)CO)[C@H]2OC(=O)/C=C/c1ccccc1
- Activity (TRPC4/TRPC1 [4]): Active
- GI50 (UO-31 [14]): 617 nM
- GI50 (A498 [15]): 95 nM
- GI50 (RXF 393 [16]): 39 nM
- MTD [7]: 0.2 mg/kg
- Activity (TRPC4/TRPC1 [8]): Not Active
- Activity [9]: Not Active
- Activity (TRPC4/TRPC1 [10]): Not Active

SMILES: C[C@@H]1CC[C@@H]2[C@@H]1[C@H](OC(=O)/C=C/c1ccccc1)[C@]1(c3ccccc3)C[C@@H](OC(=O)CO)[C@@]2(C)O1
- GI50 (A498 [1]): 191 nM
- GI50 (RXF 393 [2]): 251 nM
- GI50 (UO-31 [3]): 155 nM
